Active and inactive are the calls of the source. No cut-off for these calls is given here.
Tests used:
HEK293 [1] = test: Growth inhibition of HEK293 cells harboring Wnt after 24 hrs by CellTiter-Fluor assay; type: cell-based; details: human, hek293, 24 h
Procedure, shortened: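 HEK293 cells stably carrying the TOPFlash reporter were plated at 2000/well in DMEM with 10% FBS and incubated overnight. Compound was added with recombinant human Wnt-3a, then incubated 24 h at 37 °C. CellTiter-Fluor reagent was added and fluorescence read after 30 min at 37 °C.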

HEK293 [2] = test: Inhibition of Wnt3a activated Wnt/beta-catenin/Axin signaling (unknown origin) expressed in HEK293 cells assessed as degradation of beta-catenin by measuring decrease in beta-catenin protein expression at 1 to 10 uM after 2 hrs by Western blot method; type: cell-based; details: Homo sapiens
Procedure, shortened: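 HEK293 cells stimulated with WNT3a were treated with compound for 2 h. Cells were lysed in 10 mM HEPES, 100 μM EDTA, 10 mM KCl, 0.5% NP40, protein was quantified by BCA, and β-catenin and Axin1 were resolved on 10% SDS-PAGE and immunoblotted.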

HEK293 [3] = test: Inhibition of Wnt/beta-catenin/Axin signaling (unknown origin) expressed in HEK293 cells assessed as decrease in Axin2 mRNA level after 48 hrs by qPCR analysis; type: cell-based; details: Homo sapiens
Procedure, shortened: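 HEK293 cells were treated with compound for 48 h, harvested in TRIzol, and Wnt target gene mRNA was quantified by qPCR.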

HEK293 [4] = test: Inhibition of LiCl-activated Wnt/beta-catenin/Axin signaling (unknown origin) expressed in HEK293 cells assessed as degradation of beta-catenin by measuring decrease in beta-catenin protein expression after 24 hrs by Western blot method; type: cell-based; details: Homo sapiens
Procedure, shortened: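 HEK293 cells were treated with compound in the presence of lithium chloride for 24 h. Lysis buffer contained 10 mM HEPES, 100 μM EDTA, 10 mM KCl, 0.5% NP40 and inhibitors. Protein was quantified by BCA, resolved on 10% SDS-PAGE, and immunoblotted for β-catenin.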

HEK293 [5] = test: Inhibition of Wnt (unknown origin)/FLAG-tagged human beta-catenin S33Y mutant signaling expressed in HEK293 cells harboring TCF/LEF-responsive luciferase at 100 nM measured after 24 hrs by luciferase reporter gene assay; type: cell-based
Procedure, shortened: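 HEK293 cells were transfected for 16 h with TOPFlash or FOPFlash, Renilla, and pcDNA3 wild-type or S33Y β-catenin. Compound was then added for a further 24 h. Firefly/Renilla dual-luciferase ratio was the read-out.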

HEK293 [6] = test: Inhibition of Wnt/beta-catenin/Axin signaling (unknown origin) expressed in HEK293 cells assessed as increase in Axin binding to beta-catenin after 12 hrs by immunoprecipitation method; type: cell-based; details: Homo sapiens
HEK293 [7] = test: Inhibition of Wnt/beta-catenin signaling (unknown origin) expressed in HEK293 cells assessed as increase in GSK3beta binding to beta-catenin after 12 hrs by immunoprecipitation method; type: cell-based; details: Homo sapiens
[8] = Inhibition of Wnt/beta-catenin signaling (unknown origin) expressed in HEK293 cells harboring siRNA after 24 hrs by luciferase reporter gene assay; type: cell-based; details: Homo sapiens, HEK293, 24 h
SW480 = test: Inhibition of Wnt/beta-catenin signaling in human SW480 cells harboring APC mutant at 50 nM after 24 hrs by luciferase reporter gene assay; type: cell-based
Axin-1 (Homo sapiens) = Axin-1 (Homo sapiens) (UniProt O15169); test: Stabilization of Axin1 in human HuH7 cells assessed as decrease in lipid accumulation at 5 uM after 36 hrs by nile red staining based fluorescence microscopic method; type: cell-based
Sequence of Axin-1 (Homo sapiens) (O15169 whole entry): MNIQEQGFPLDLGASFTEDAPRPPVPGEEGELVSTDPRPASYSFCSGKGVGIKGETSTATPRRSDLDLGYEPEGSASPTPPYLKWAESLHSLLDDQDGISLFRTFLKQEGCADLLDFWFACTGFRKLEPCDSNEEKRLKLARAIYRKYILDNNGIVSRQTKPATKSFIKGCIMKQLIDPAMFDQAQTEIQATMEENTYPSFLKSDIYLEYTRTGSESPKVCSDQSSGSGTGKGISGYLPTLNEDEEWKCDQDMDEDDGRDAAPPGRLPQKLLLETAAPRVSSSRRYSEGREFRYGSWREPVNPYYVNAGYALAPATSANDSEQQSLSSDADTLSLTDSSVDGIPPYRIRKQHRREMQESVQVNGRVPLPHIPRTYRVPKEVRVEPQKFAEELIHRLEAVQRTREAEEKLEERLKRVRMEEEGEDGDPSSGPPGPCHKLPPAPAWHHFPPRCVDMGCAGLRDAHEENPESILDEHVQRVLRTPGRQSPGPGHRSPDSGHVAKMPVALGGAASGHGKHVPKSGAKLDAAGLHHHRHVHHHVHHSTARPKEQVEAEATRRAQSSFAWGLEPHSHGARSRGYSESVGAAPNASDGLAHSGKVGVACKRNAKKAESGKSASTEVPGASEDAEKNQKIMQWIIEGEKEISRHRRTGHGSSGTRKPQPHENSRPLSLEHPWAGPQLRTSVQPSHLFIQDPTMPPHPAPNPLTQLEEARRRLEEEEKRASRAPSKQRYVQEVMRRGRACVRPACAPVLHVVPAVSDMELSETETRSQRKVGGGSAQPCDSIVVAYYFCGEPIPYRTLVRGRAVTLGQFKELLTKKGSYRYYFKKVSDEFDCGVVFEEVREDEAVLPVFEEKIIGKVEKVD
Procedure, shortened: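 Huh7 cells on collagen I-coated coverslips were treated with 5 μM compound for 36 h, then with 200 μM sodium oleate for a further 12–16 h. Cells were stained with 1 μM Nile red in HBSS for 10 min at 37 °C in the dark and imaged by fluorescence microscopy at 552/636 nm.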

Mus musculus [9] = species: Mus musculus; test: Inhibition of Wnt/beta-catenin/Axin signaling in mouse hepatocytes assessed as decrease in ACAA1A mRNA level at 5 uM by qPCR analysis; type: cell-based
Procedure, shortened: (§1)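 Normal mouse hepatocytes were treated with 5 μM compound, and lipogenic and gluconeogenic gene mRNA was measured by qPCR; mean ± S.D. of triplicates.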

Mus musculus [10] = species: Mus musculus; test: Inhibition of Wnt/beta-catenin/Axin signaling in mouse hepatocytes assessed as decrease in ACOT4 mRNA level at 5 uM by qPCR analysis; type: cell-based; procedure, shortened: as §1
[11] = Oral bioavailability in mouse at 10 mg/kg administered as single dose by LC-MS analysis; type: ADME, organism-based; details: in vivo
Mus musculus [12] = test: Antidiabetic activity in high fat diet fed C57BL/6J mouse assessed as improvement in glucose tolerance at 40 mg/kg, ip administered every 2 days for 11 weeks followed by glucose-challenge and measured up to 120 mins by IPGTT; type: functional, organism-based
Procedure, shortened: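 Male mice, 8 weeks old, fed a 45% kcal fat diet for 6 weeks, then dosed i.p. every 2 days in corn oil vehicle alongside the continued diet. IPGTT was done before and at the end of treatment: 6–8 h fast, then glucose 2 g/kg i.p. in saline. Tail-vein blood glucose was read by glucometer over time, and AUC was derived; mean ± SEM, n = 5 per group.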

Mus musculus [13] = test: Effect on hepatic CycD1 mRNA level in normal chow diet fed C57BL/6J mouse at 40 mg/kg, ip administered every 2 days for 11 weeks by qPCR analysis; type: ADME, organism-based; details: in vivo
Procedure, shortened: (§2)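 Male mice, 8 weeks old, kept on normal chow throughout and dosed i.p. every 2 days in corn oil vehicle for 11 weeks. Body weight gain, liver/body weight ratio, and liver mRNA of the indicated genes were measured at sacrifice; mean ± SEM, n = 5 per group where stated.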

Mus musculus [14] = test: Effect on hepatic Glp1 mRNA level in normal chow diet fed C57BL/6J mouse at 40 mg/kg, ip administered every 2 days for 11 weeks by qPCR analysis; type: ADME, organism-based; details: in vivo; procedure, shortened: as §2
Mus musculus [15] = test: Decrease in liver weight adjusted by body weight gain in high fat diet fed C57BL/6J mouse at 40 mg/kg, ip administered every 2 days for 11 weeks; type: functional, organism-based
Procedure, shortened: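 Male mice, 8 weeks old, 24–27 g, given a 45% kcal fat diet for 6 weeks, then dosed i.p. every 2 days in corn oil vehicle with the diet continued. Sacrifice was about 24 h after the last dose. Liver was examined by H&E. Liver and serum triglyceride were measured by kit. Serum chemistry was included, and liver/body weight ratio was calculated.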

[16] = Toxicity in high fat diet fed C57BL/6J mouse assessed as serum ALT level at 40 mg/kg, ip administered every 2 days for 11 weeks (reference value: 63.3 +/- 26.9 U/L); type: organism-based; details: in vivo
[17] = Toxicity in high fat diet fed C57BL/6J mouse assessed as serum alkaline phosphatase level at 40 mg/kg, ip administered every 2 days for 11 weeks (reference value: 58.3 +/- 3.8 U/L); type: organism-based; details: in vivo
[18] = Toxicity in high fat diet fed C57BL/6J mouse assessed as serum AST level at 40 mg/kg, ip administered every 2 days for 11 weeks (reference value: 131 +/- 15.6 U/L); type: organism-based; details: in vivo
[19] = Toxicity in high fat diet fed C57BL/6J mouse assessed as serum LDH level at 40 mg/kg, ip administered every 2 days for 11 weeks (reference value: 469 +/- 67 U/L); type: organism-based; details: in vivo
[20] = Toxicity in high fat diet fed C57BL/6J mouse assessed as serum uric acid level at 40 mg/kg, ip administered every 2 days for 11 weeks (reference value: 6.3 +/- 0.5 mg/dl); type: organism-based; details: in vivo
[21] = Toxicity in normal chow diet fed C57BL/6J mouse assessed as serum cholesterol level at 40 mg/kg, ip administered every 2 days for 11 weeks (reference value: 183 +/- 16.6 mg/dl); type: organism-based; details: in vivo

Cc1ccccc1-n1nnc(C(=O)Nc2ccc3ccccc3n2)c1C
growth inhibition (GI) (HEK293 [1]): Non-Toxic | inhibition (HEK293 [2]): Active | inhibition (HEK293 [3]): Active | inhibition (HEK293 [4]): Active | inhibition (HEK293 [5]): Active | inhibition (HEK293 [6]): Active | inhibition (HEK293 [7]): Active | IC50 [8]: 20 nM | inhibition (SW480): Active | Activity (Axin-1 (Homo sapiens)): Active | inhibition (Mus musculus [9]): Active | inhibition (Mus musculus [10]): Active | bioavailability [11]: 21% | Activity (Mus musculus [12]): Active | Activity (Mus musculus [13]): Non-Toxic | Activity (Mus musculus [14]): Non-Toxic | Activity (Mus musculus [15]): Active | Activity [16]: 21 U/L | Activity [17]: 51 U/L | Activity [18]: 94.8 U/L | Activity [19]: 313 U/L | Activity [20]: 4.8 mg/dL | Activity [21]: 194 mg/dL

— ChEMBL document CHEMBL4371095, “Triazole-Based Inhibitors of the Wnt/β-Catenin Signaling Pathway Improve Glucose and Lipid Metabolisms in Diet-Induced Obese Mice” (J Med Chem, 2019)
